In ChEMBL document CHEMBL1141667, “Synthesis and antimicrobial activities of 7-O-modified genistein derivatives” (2008):
Values after ≈ are worked out from the molar mass of the structure shown.

Legend:
Type in all cases: functional
[1] = system: Bacillus subtilis; experiment: Antibacterial activity against Bacillus subtilis after 24 hrs by MTT assay
In short: (§1)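 Broth microdilution MIC in MH medium. Compounds from a 50 mg/mL DMSO stock were serially diluted in medium. Inoculum was about 10⁵ cfu/mL, each concentration in triplicate, incubated at 37 °C for 24 h. MIC was read visually, then confirmed by adding PBS with 2 mg/mL MTT and incubating 4–5 h at room temperature. A compound-free medium control checked for any MTT effect on growth.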

[2] = system: Staphylococcus aureus; experiment: Antibacterial activity against Staphylococcus aureus after 24 hrs by MTT assay; in short: as §1
[3] = system: Pseudomonas fluorescens; experiment: Antibacterial activity against Pseudomonas fluorescens after 24 hrs by MTT assay; in short: as §1
[4] = system: Escherichia coli; experiment: Antibacterial activity against Escherichia coli after 24 hrs by MTT assay; in short: as §1
[5] = system: Trichophyton rubrum; experiment: Antifungal activity against Trichophyton rubrum after 48 hrs by MTT assay
In short: (§2)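 Antifungal MIC by microdilution in RPMI-1640 medium. Compounds came from a 50 mg/mL DMSO stock and were serially diluted. Inoculum was about 10⁵ cfu/mL, with triplicate wells per concentration, incubated at 37 °C for 48 h. MIC was judged visually, followed by PBS containing 2 mg/mL MTT for 4–5 h at room temperature for the colorimetric read. A compound-free control tested MTT interference.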

[6] = system: Candida albicans; experiment: Antifungal activity against Candida albicans after 48 hrs by MTT assay; in short: as §2
[7] = system: Aspergillus niger; experiment: Antifungal activity against Aspergillus niger after 48 hrs by MTT assay; in short: as §2

Compound	MIC [1] [mg/L]	MIC [2] [mg/L]	MIC [3] [mg/L]	MIC [4] [mg/L]	MIC [5] [mg/L]	MIC [6] [mg/L]	MIC [7] [mg/L]
O=c1c(-c2ccc(O)cc2)coc2cc(OCCCCN3CCNCC3)cc(O)c12	15.5 (≈ 37.8 µM)	20.1 (≈ 49 µM)	37.5 (≈ 91.4 µM)	> 50	> 50	> 50	> 50
O=c1c(-c2ccc(O)cc2)coc2cc(OCCCCBr)cc(O)c12	> 50	> 50	> 50	> 50	> 50	> 50	> 50
O=c1c(-c2ccc(O)cc2)coc2cc(OCCCCN3CCCCC3)cc(O)c12	> 50	> 50	> 50	> 50	> 50	> 50	> 50
CC(=O)N1CCN(c2ccc(OCC3COC(Cn4ccnc4)(c4ccc(Cl)cc4Cl)O3)cc2)CC1 (configuration not stated) [KETOCONAZOLE]	–	–	–	–	3.9 (≈ 7.34 µM)	3.9 (≈ 7.34 µM)	7.8 (≈ 14.7 µM)
O=c1c(-c2ccc(O)cc2)coc2cc(OCCCNCc3ccco3)cc(O)c12	12.5 (≈ 30.7 µM)	3.4 (≈ 8.35 µM)	10.5 (≈ 25.8 µM)	> 50	> 50	> 50	45.5 (≈ 112 µM)
O=c1c(-c2ccc(O)cc2)coc2cc(OCCCN3CCNCC3)cc(O)c12	> 50	40 (≈ 101 µM)	> 50	> 50	> 50	> 50	> 50
O=c1c(-c2ccc(O)cc2)coc2cc(OCCCCN3CCCC3)cc(O)c12	38.5 (≈ 97.4 µM)	23.7 (≈ 59.9 µM)	23.1 (≈ 58.4 µM)	> 50	48.5 (≈ 123 µM)	> 50	> 50
CN1CCN(CCCOc2cc(O)c3c(=O)c(-c4ccc(O)cc4)coc3c2)CC1	43 (≈ 105 µM)	> 50	> 50	> 50	> 50	> 50	> 50
O=c1c(-c2ccc(O)cc2)coc2cc(O)cc(O)c12 [GENISTEIN]	> 50	> 50	> 50	> 50	> 50	> 50	> 50
CCCCN(CCCC)CCCCOc1cc(O)c2c(=O)c(-c3ccc(O)cc3)coc2c1	3.7 (≈ 8.16 µM)	1.7 (≈ 3.75 µM)	13.2 (≈ 29.1 µM)	> 50	> 50	> 50	> 50
O=c1c(-c2ccc(O)cc2)coc2cc(OCCCn3cnc4ccccc43)cc(O)c12	> 50	> 50	> 50	> 50	> 50	> 50	> 50
O=c1c(-c2ccc(O)cc2)coc2cc(OCCN3CCNCC3)cc(O)c12	47.5 (≈ 124 µM)	17.5 (≈ 45.8 µM)	23.5 (≈ 61.5 µM)	> 50	> 50	> 50	> 50
CN1CCN(CCOc2cc(O)c3c(=O)c(-c4ccc(O)cc4)coc3c2)CC1	> 50	35.5 (≈ 89.5 µM)	> 50	> 50	> 50	> 50	> 50
O=c1c(-c2ccc(O)cc2)coc2cc(OCCN3CCCCC3)cc(O)c12	> 50	> 50	> 50	> 50	> 50	> 50	> 50
O=c1c(-c2ccc(O)cc2)coc2cc(OCCn3ccnc3)cc(O)c12	> 50	> 50	> 50	> 50	> 50	> 50	> 50
O=c1c(-c2ccc(O)cc2)coc2cc(OCCCN3CCOCC3)cc(O)c12	> 50	> 50	> 50	> 50	> 50	> 50	> 50
O=c1c(-c2ccc(O)cc2)coc2cc(OCCCN3CCCCC3)cc(O)c12	> 50	> 50	> 50	> 50	> 50	> 50	> 50
O=c1c(-c2ccc(O)cc2)coc2cc(OCCN3CCOCC3)cc(O)c12	> 50	> 50	> 50	> 50	> 50	> 50	> 50
